Consider seven compounds from publication PMC5510570 (The Journal of organic chemistry, 2017).

Entries after “also recorded” stand apart in the source; their conditions may differ.

What all share (assay type): cell-based
Series [1] relates to human HEp2 cells. The series can be described thus: Phototoxicity. The conditions noted are these: for IC50: read-out: Phototoxicity IC50, 1.5 J/cm^2 light dose, up to 100 μM. The gist of the method: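 HEp2 cells were grown in 50:50 DMEM:AMEM with 5% FBS and 1% penicillin/streptomycin, plated at 7500 cells/well and grown 48 h. Cells were loaded 24 h with test compound at 0–100 μM (from 32 mM DMSO stock), washed with PBS and given fresh medium. They were irradiated 20 min with a 600 W water-filtered halogen lamp (~1.5 J/cm²) and incubated 24 h. Viability was read with 20% CellTiter Blue (4 h, 570/615 nm), normalized to untreated (100%) and 0.2% saponin (0%).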

Series [2] has as its system human HEp2 cells. The series can be described thus: Time-dependent cellular uptake. The conditions noted are these: for Cellular uptake at 24 h: 10 μM compound; for Cellular uptake (in words): 0-24 h. In outline: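 HEp2 cells, cultured and plated as for cytotoxicity, were exposed to 10 μM test compound for 0, 1, 2, 4, 8 and 24 h. Cells were PBS-washed and lysed in 0.25% Triton X-100/PBS, and fluorescence was read at 485/590 nm against a compound standard curve (0.3125–10 μM). Cell number was measured by CyQuant against a 10⁴–10⁵ cell standard curve. Uptake was expressed as nM compound per cell.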

Series [3] concerns human HEp2 cells. As to the kind of experiment: Dark cytotoxicity. As to conditions: read-out: Dark toxicity IC50, in the dark, up to 200 μM, incubated overnight. The gist of the method: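 HEp2 cells kept in 50:50 DMEM:AMEM with 5% FBS and 1% penicillin/streptomycin, seeded at 7500 per well and grown 48 h. Dosed at 0, 6.25, 12.5, 25, 50, 100 and 200 μM final, diluted from DMSO stock, overnight at 37°C, 5% CO₂. Washed with PBS, then 20% CellTiter Blue medium for 4 h, read at 570/615 nm. Untreated set to 100%, 0.2% saponin to 0%.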

Take 2,3,5,6,8-Pentaphenyl-BODIPY [BODIPY 4]: the “Phototoxicity (in words)” value in the series on human HEp2 cells [1] (light irradiation 1.5 J/cm^2, up to 100 μM) was “slight phototoxicity”. In addition, the figures for the IC50 in the series with human HEp2 cells [1] and in the series with human HEp2 cells [3] were over 100 µM and over 200 µM, respectively. Moreover, the “Cellular uptake at 24 h” value in the series with human HEp2 cells [2] was 0.058±0.028 nM/cell. In addition, in the series with human HEp2 cells [2] (10 μM), the “Cellular uptake (in words)” value is “very low uptake; also recorded: accumulated the least”.
As to “3,5,8-Triphenyl-2,6-dichloro-BODIPY [BODIPY 2]”, the IC50 in the series on human HEp2 cells [1] is over 100 µM; in the series with human HEp2 cells [3] it was over 200 µM. For the same compound, the “Cellular uptake at 24 h” value in the series with human HEp2 cells [2] turned out to be 1.2±0.10 nM/cell. Besides, in the series on human HEp2 cells [2] (10 μM), the “Cellular uptake (in words)” value is “taken-up faster and more efficiently at all times investigated; also recorded: accumulated the most within cells after 24 hours”.
Turning to “3,5,8-Triphenyl-2,6-dithienyl-BODIPY [BODIPY 3]”, the IC50 in the series on human HEp2 cells [1] was over 100 µM; with human HEp2 cells [3] it was over 200 µM. For the same compound, the “Cellular uptake at 24 h” value in the series with human HEp2 cells [2] is 0.14±0.01 nM/cell. Also, in the series on human HEp2 cells [2] (10 μM), the “Cellular uptake (in words)” value is reported as “very low uptake”.
Consider “8-(4-Benzyloxycarbonylphenyl)-3,5-di(4-methoxyphenyl)-2,6-dichloro-BODIPY [BODIPY 6a]”, for which the IC50 in the series with human HEp2 cells [1] is over 100 µM; with human HEp2 cells [3], over 200 µM. Also, in the series on human HEp2 cells [2], the “Cellular uptake at 24 h” value is 0.14±0.01 nM/cell.
Consider “8-(4-Cyanophenyl)-3,5-di(4-methoxyphenyl)-2,6-dithienyl-BODIPY [BODIPY 7]”, for which the values for the IC50 with human HEp2 cells [1] and in the series on human HEp2 cells [3] were over 100 µM and over 200 µM, respectively. Further, in the series with human HEp2 cells [2], the “Cellular uptake at 24 h” value is recorded as 0.12±0.01 nM/cell.
For `COc1ccc(C2=[N+]3C(=C(c4ccc(C#N)cc4)c4cc(Cl)c(-c5ccc(OC)cc5)n4[B-]3(F)F)C=C2Cl)cc1` [BODIPY 6b, 8-(4-Cyanophenyl)-3,5-di(4-methoxyphenyl)-2,6-dichloro-BODIPY], the IC50 is over 100 µM in the series on human HEp2 cells [1] and over 200 µM in the series on human HEp2 cells [3]. Further, the “Cellular uptake at 24 h” value with human HEp2 cells [2] is 0.51±0.01 nM/cell. The “Cellular uptake (in words)” value in the series with human HEp2 cells [2] (10 μM) is “higher cellular uptake; also recorded: highest cellular uptake”.
On to `COc1ccc(C2=CC3=C(c4ccc(C#N)cc4)c4cc(-c5ccc(C#N)cc5)c(-c5ccc(OC)cc5)n4[B-](F)(F)[N+]3=C2c2ccc(OC)cc2)cc1` [BODIPY 8, 8-(4-Cyanophenyl)-3,5-di(4-methoxyphenyl)-2-(4-methoxyphenyl)-6-(4-cyanophenyl)-BODIPY], for which the IC50 with human HEp2 cells [1] is over 100 µM. In the series with human HEp2 cells [2] (10 μM), the “Time at which uptake plateau was reached” value was found to be 8 h and the “Cellular uptake (in words)” value is “higher cellular uptake; also recorded: highest cellular uptake”. In the series with human HEp2 cells [2], the “Cellular uptake at 24 h” value is listed as 0.79±0.13 nM/cell. In the series with human HEp2 cells [3], the IC50 was over 200 µM.
